Source: PMC4561049 (Drugs in R&D, 2015)

What was measured:
[1] = assay type: in vivo, human
Summary of the method: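 Plasma sampling on day 28 in a subset of patients at overnight sites, after both the morning and the evening inhaled doses: 1 h–0 min pre-dose, then 0–30 min, 30 min–2 h, 2–6 h and 6–11 h post-dose. Samples were assayed by HPLC–MS (LLOQ 25 pg/mL), and concentrations were log-transformed. A two-compartment model with first-order absorption was fitted in NONMEM 7 by Monte Carlo importance sampling.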

[2] = test system: patients with moderate-to-severe COPD; assay: Population pharmacodynamic Emax model of day 29 trough FEV1 in COPD patients; assay type: in vivo, human
Summary of the method: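 COPD patients (≥40 y, ≥10 pack-years) received inhaled DISKUS test compound for 4 weeks: 100, 400 or 800 μg once daily (morning) or 100, 200 or 400 μg twice daily. Day 29 trough FEV1 (Vitalograph) was the mean of the 11 and 12 h post-evening-dose readings on day 28. An Emax model on total daily dose, with both regimens pooled, was fitted in NONMEM 7 (FOCE with interaction).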

[3] = test system: patients with moderate-to-severe COPD; assay: Relationship between systemic exposure; assay type: in vivo, human; settings: 0 to 4 h, day 1 and day 28; 100-800 μg once daily, 100-400 μg twice daily
Summary of the method: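 Individual observed plasma Cmax was plotted against maximum glucose, heart rate, QTcF (Fridericia correction) and potassium over 0–4 h on day 1 and day 28. Relationships were explored graphically only. Placebo Cmax was set to 0 pg/mL, and below-LLOQ values were plotted as 12.5 pg/mL (half of the 25 pg/mL LLOQ).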

[4] = test system: patients with moderate-to-severe COPD; settings: cited from earlier work
[5] = test system: patients with COPD; settings: 1200 µg once daily; cited from earlier work

- Vd/F ([1]; human, plasma, inhaled): 6.26 L
- Interindividual variability CL/F ([1]; population PK model, column head Log estimate): 0.594
- Relationship between maximum glucose and individual observed Cmax [3]: No clear relationships
- Relationship between minimum potassium and individual observed Cmax [3]: No clear relationships
Compound: COc1cc(NC(=O)CCN2CCC(OC(=O)Nc3ccccc3-c3ccccc3)CC2)c(Cl)cc1CNC[C@H](O)c1ccc(O)c2[nH]c(=O)ccc12 [GSK961081, batefenterol]
- Intercept for E0 (FEV1 at zero dose) ([2]; Emax model of day 29 trough FEV1, 347 COPD patients): 0.0650 L
- ED50 (dose producing 50 % of the maximum effect) ([2]; Emax model of day 29 trough FEV1 versus total daily dose, 347 COPD patients): 152 µg
- Difference between once-daily and twice-daily dosing for day 29 trough FEV1 ([2]; influence of dosing regimen on the PD model): no apparent difference
- Relationship between maximum QTcF and individual observed Cmax [3]: No clear relationships
- Relationship between maximum heart rate and individual observed Cmax [3]: No clear relationships
- Improvement in the trough FEV1 ([4]; after 28 days of treatment): 155 to 277 mL
- Dose response of QTc prolongation [4]: no apparent dose response
- Onset of action [4]: rapid onset of action
- Tolerability [4]: well tolerated
- Prolongation of various QTc intervals ([4]; in comparison with placebo or salmeterol): 3 to 5 ms
- Effect on glucose levels, potassium levels, heart rate, or blood pressure ([4]; safety findings of the primary publication): no effect
- Increase in the trough FEV1 from 400 to 800 μg ([4]; total daily dose): only a small increase
- Prolongation of the QT interval [5]: no prolongation of the QT interval
